The nature of series [1]: Cytotoxicity against human 9KB cells. Type of series: functional. Particulars: read-out: ED50 (the source's name). A digest of the protocol: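 9KB cell culture assay run under the National Cancer Institute programme with compounds supplied in DMF solution. Values are ED50 in μg/ml, and ≤4 μg/ml is taken as the significance criterion.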
Series [2] deals with L1210. As to the kind of experiment: Antitumor activity against mouse L1210 cells allografted in BDF1 mouse. In kind it is functional.
For series [3], the system named is Mus musculus. The experiment in a line: Toxicity in BDF1 mouse allografted with mouse L1210 cells at 200 mg/kg. In kind it is organism-based. More on the design: dose 200 mg/kg. Particulars: in vivo. The procedure, abridged:
(§1)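 Toxicity was recorded as lethality to BDF1 mice during the in vivo L1210 lymphoid leukemia screen. Compounds were given at 12.5, 50, 200 or 400 mg/kg.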

Series [4] has as its system Mus musculus. As to the kind of experiment: Toxicity in BDF1 mouse allografted with mouse L1210 cells at 400 mg/kg. In kind it is organism-based. Particulars: in vivo. Set-up: dose 400 mg/kg. The procedure, abridged: as §1
Series [5] relates to Mus musculus. As to the kind of experiment: Toxicity in BDF1 mouse allografted with mouse L1210 cells at 50 mg/kg. Type of series: organism-based. Set-up: dose 50 mg/kg. Particulars: in vivo. The procedure, abridged:
as §1

The test system of series [6] is Mus musculus. The experiment in a line: Toxicity in BDF1 mouse allografted with mouse L1210 cells at 12.5 mg/kg. In kind it is organism-based. More on the design: dose 12.5 mg/kg. Particulars: in vivo. A digest of the protocol: as §1

≈ marks a conversion by molar mass, not a printed value. Calls of active or inactive are those of the source.

For the compound `COC(=O)C1CC=CC(C)C1C(=O)OC` (stereo not given), in series [1], the EC50 turned out to be 48 µg/mL (≈ 226 µM). Also, the outcome in series [2] was inactive. The Activity result in series [3] and in series [4] was “Non-toxic” in each case.
Turning to `COC(=O)C1=C(C(=O)OC)C2CCC1C2`, in series [1], the EC50 was determined as 100 µg/mL (≈ 476 µM). Moreover, the outcome in series [2] was inactive. Moreover, the Activity entry in series [3] and in series [4] was “Non-toxic” in each case.
Take `COC(=O)[C@@H]1[C@H](C(=O)OC)[C@@H]2C=C[C@@H]1C2`: the EC50 in series [1] came out at 100 µg/mL (≈ 476 µM). Besides, in series [2], the outcome was inactive. Besides, the Activity result in series [3] and in series [4] was “Non-toxic” in each case.
As for `C1CC2CC1C1OC21` (stereo not given), the EC50 in series [1] worked out at 100 µg/mL (≈ 908 µM). Also, the outcome in series [2] was inactive. Besides, the Activity result in series [3] and in series [4] was “Non-toxic” throughout.
In the case of `COC(=O)C1=C(C(=O)OC)[C@H]2C[C@H]1[C@@H]1O[C@@H]12`, in series [1], the EC50 was found to be 22 µg/mL (≈ 98.1 µM). Further, the outcome in series [2] was inactive. Besides, the Activity entry in series [3] is reported as “Non-toxic”; in series [4], “Toxic”.
Regarding `COC(=O)C1=C(C(=O)OC)C2(C)C=CC1O2` (stereo not given), in series [1], the EC50 came to 3 µg/mL (≈ 13.4 µM). In series [2], the outcome was inactive. In addition, the Activity result in series [5] is reported as “Toxic”; in series [6], “Non-toxic”; in series [3], “Toxic”; in series [4] it was “Toxic”.
As to `C1=CCC2OC2C1` (stereo not given), the EC50 in series [1] amounted to 130 µg/mL (≈ 1350 µM). The result in series [2] was inactive. Also, the values for the Activity result in series [3] and in series [4] were “Non-toxic” and “Toxic”, respectively.
Turning to `C1OCC2OC12` (stereo not given), the EC50 in series [1] stood at 100 µg/mL (≈ 1160 µM). In addition, the outcome in series [2] was inactive. The Activity entry in series [3] and in series [4] was “Non-toxic” each time.
`COC(=O)C1CC2OC2C(C)C1C(=O)OC` (stereo not given): the EC50 in series [1] amounted to 100 µg/mL (≈ 438 µM). For the same compound, the outcome in series [2] was inactive. Moreover, the Activity result in series [3] and in series [4] was “Non-toxic” in each case.
As to `COC(=O)[C@@H]1[C@H]2O[C@@H]([C@H]3O[C@H]32)[C@@H]1C(=O)OC`, the EC50 in series [1] was found to be 100 µg/mL (≈ 438 µM). Further, in series [2], the outcome was inactive. Moreover, the Activity entry in series [3] and in series [4] was “Non-toxic” each time.
With `COC(=O)C1=C(C(=O)OC)[C@H]2O[C@H]1[C@@H]1O[C@@H]12`, the EC50 in series [1] is 1.5 µg/mL (≈ 6.63 µM). In addition, the result in series [2] was inactive. For the same compound, the Activity entry is reported as “Toxic” in series [5], “Non-toxic” in series [6], “Toxic” in series [3] and “Toxic” in series [4].
For the compound `COC(=O)C1=C(C(=O)OC)[C@@]2(C)O[C@H]1[C@@H]1O[C@@H]12`, in series [1], the EC50 was 3 µg/mL (≈ 12.5 µM). The result in series [2] was inactive. The Activity result was “Toxic” in series [5], “Non-toxic” in series [6], “Toxic” in series [3] and “Toxic” in series [4].
For `COC(=O)C1=C(C(=O)OC)C2CCC1O2`, the EC50 in series [1] is 22 µg/mL (≈ 104 µM). For the same compound, the outcome in series [2] was inactive. Moreover, the Activity entry in series [3] and in series [4] was “Non-toxic” each time.
On to `COC(=O)[C@@H]1[C@H](C(=O)OC)[C@@H]2C=C[C@@H]1O2`, for which the EC50 in series [1] amounted to 100 µg/mL (≈ 471 µM). The result in series [2] was inactive. In addition, the Activity entry in series [3] and in series [4] was “Non-toxic” in each case.
As for `COC(=O)[C@@H]1[C@H]2C[C@@H]([C@@H]3O[C@H]23)[C@@H]1C(=O)OC`, the EC50 in series [1] is 100 µg/mL (≈ 442 µM). Also, the outcome in series [2] was inactive. For the same compound, the Activity result in series [3] and in series [4] was “Non-toxic” each time.
For the compound `COC(=O)C1=C(C(=O)OC)C2C=CC1C2`, the EC50 in series [1] worked out at 100 µg/mL (≈ 480 µM). Moreover, the outcome in series [2] was inactive. For the same compound, the Activity result in series [3] and in series [4] was “Non-toxic” throughout.

The values above are taken from ChEMBL document CHEMBL3272281, “Synthesis and structure-activity relationship studies of cytotoxic epoxide derivatives of 7-oxabicyclo[2.2.1]heptane” (J Med Chem, 1977).
